The source made the active and inactive calls.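 How the source made its calls, unless noted: active means fluorescence slope higher than the sample average by over 3 SD (cut at about -0.22 in these data, passing the limit was not always enough); inactive means the rest.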

The nature of assay [1]: inhibitors of TNFa-induced NFkB p65 translocation, primary screen, imaging, HUVEC, MLSMR starter and 10KST1 sets (AID 438;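 active means inhibition above 20% together with a positive visual image hit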;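 further: compound added about 3h40 before a 20 min TNFalpha stimulation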;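 on inhibition: signal is the nuclear over cytoplasmic p65 intensity ratio per well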). The settings on record: HUVEC TNFa-induced p65 nuclear translocation; cell count: measured here: nuclei count (cytotoxicity indicator), at 2.08 µM unless noted; inhibition: at 2 µM, stronger effect = higher value unless noted.
Assay [2] can be described thus: reduction of polyQ htt aggregates in cells – imaging, exon1htt(103Q)mCFP cells, high-content imaging, primary screen (AID 483;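 active means visual image review flags a hit and inhibition of aggregation exceeds 20%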;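 further: compound exposure lasted 3 days before fixation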;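 on nuclei count: percent of the per-plate median nuclei count of sample wells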). The settings on record: exon1htt(103Q)mCFP cell line, aggregate imaging, at 2 µM; inhibition of aggregation: stronger effect = higher value; nuclei count: measured here: cell count, toxicity.
A short description of assay [3]: endothelial E-selectin expression blockers – imaging, HUVEC, immunofluorescence, MLSMR starter and 10KST1 sets, primary screen (AID 487;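 active means visually confirmed hit in the image check and inhibition above 20%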;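 on inhibition: signal is fraction of cell area covered by stained E-selectin grains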;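 on nuclei count: 100% = median nuclei count of all wells on the same plate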). The settings on record: HUVEC TNFalpha-induced E-selectin immunofluorescence imaging, at 2 µM; inhibition: stronger effect = higher value; nuclei count: measured here: cell number, toxicity.
Assay [4] concerns the target Voltage-gated potassium channel subunit beta-2 (Rattus norvegicus) (UniProt P62483). Kind of assay: inhibitors of rat Kvbeta2 reductase activity – biochemical, NADPH fluorescence, primary screen (AID 622).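 Further: slope of raw intensity against log time taken from 70 to 1610 s.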 The settings on record: recombinant KvBeta, 4-cyanobenzaldehyde reduction, at 10 µM, stronger effect = higher value.
Assay [5] has the same target. Kind of assay: enhancers of rat Kvbeta2 NADPH turnover – biochemical, NADPH fluorescence, primary screen (AID 623;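 active means NADPH fluorescence slope more negative than the mean of all samples by about 3 SD, 99.7% confidence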;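 further: fluorescence intensity change per second fitted from 20 to 320 s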). The settings on record: Recombinant KvBeta, NADPH fluorescence decrease slope, 10 min; at 10 µM; stronger effect = lower value.
Assay [6] has as its target Muscarinic acetylcholine receptor M4 (Homo sapiens) (UniProt P08173). Kind of assay: M4-linked GIRK flux change, two-sided – cell-based, HEK293 M4/GIRK, thallium flux, BTC-AM, M4 allosteric agonist project, primary screen (AID 625;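 active means fluorescence slope after compound addition differing from the mean of all tested samples at 99.7% confidence, mostly higher but some lower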;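 further: thallium influx through GIRK channels coupled to M4 in HEK293 cells with BTC-AM dye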). The settings on record: at 10 µM, actives lie on both sides. The essentials:
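Material: M4/GIRK1/GIRK2 stable HEK293 cell line. Medium: pH 7.3 thallium assay buffer. Dosing: single compound concentration, 10 µM final. Schedule: 1 h dye loading, 2 min kinetic read. Measured by: kinetic fluorescence with BTC-AM dye. Read-out: post-addition slope, 15–24 s, of baseline-normalized fluorescence. Benchmarks: carbachol and DMSO controls.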

Assay [7] in a line: blockers of RIG-like receptor reporter activation – cell-based, Sendai virus stimulus, luciferase, 10K MLSCN set, TLR/RLR signaling modifier project, primary screen (AID 602276;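 active means inhibition at or above 50% at 10 µM; inactive means inhibition below 50%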;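 further: firefly luciferase from ISG56 promoter only with Renilla not read in this screen; 0% = Sendai virus plus DMSO and 100% = medium plus DMSO without virus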). The settings on record: HEK293 RL24 IRF3 luciferase reporter, at 10 µM, stronger effect = higher value.
A short description of assay [8]: TLR3 IRF3 reporter activation blockers – cell-based, poly I:C stimulus, luciferase, 10K MLSCN set, primary screen (AID 602277;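 active means inhibition of the reporter signal at or above 50%; inactive means inhibition below 50%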). The settings on record: HEK293-TLR3 RL24 IRF3 luciferase reporter, at 10 µM, stronger effect = higher value. Background: A reporter such as luciferase makes a cellular process visible.
The target in assay [9] is Alpha-2C adrenergic receptor (Homo sapiens) (UniProt P18825). Nature of the assay: compounds altering alpha2C-coupled GIRK flux – cell-based, HEK293 alpha2C/GIRK1/2, thallium flux, primary screen (AID 624;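 active means fluorescence slope after compound addition differing from the mean of all screened samples at 99.7% confidence, in either direction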;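 further: slope of fluorescence ratio to pre-addition baseline per second over 15 to 24 s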). The settings on record: thallium flux BTC fluorescence, at 10 µM, actives lie on both sides.
Chain of Alpha-2C adrenergic receptor (Homo sapiens) (P18825 whole entry, looked up): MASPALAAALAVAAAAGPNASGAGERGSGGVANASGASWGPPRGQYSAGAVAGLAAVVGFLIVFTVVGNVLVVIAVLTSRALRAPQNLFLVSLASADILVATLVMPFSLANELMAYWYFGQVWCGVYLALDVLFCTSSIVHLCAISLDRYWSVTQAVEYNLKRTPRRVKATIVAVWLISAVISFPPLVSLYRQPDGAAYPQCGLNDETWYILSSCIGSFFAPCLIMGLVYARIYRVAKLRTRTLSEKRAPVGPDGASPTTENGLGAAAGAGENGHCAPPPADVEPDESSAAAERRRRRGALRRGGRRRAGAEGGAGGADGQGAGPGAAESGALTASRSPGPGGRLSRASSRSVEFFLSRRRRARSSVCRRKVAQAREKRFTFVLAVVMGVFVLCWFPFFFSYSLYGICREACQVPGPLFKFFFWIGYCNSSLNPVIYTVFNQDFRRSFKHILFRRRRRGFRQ
Assay [10] can be described thus: inhibitors of larval lipid processing in zebrafish, primary screen, whole organism, PED6 fluorescence, gall bladder and intestine (AID 686;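 active means a full or partial loss of lipid-probe fluorescence in the fish gall bladder, intestine or both, judged by eye; inactive means no fluorescence loss, or compound toxic to the fish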;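 further: larvae 5 to 7 days old with five fish per well; signal comes from phospholipase A2 cleavage of quenched PED6 carried via bile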). The settings on record: Zebrafish larvae PED6 lipid processing, fluorescence scoring. The essentials: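 System: live zebrafish larvae aged 5-7 days, whole organism; measure: graded gall bladder and intestinal fluorescence inhibition per well; incubation: overnight exposure; reagent: ingested quenched lipid PED6 at 100 nM; signal: By-eye fluorescence microscopy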

Chain of Voltage-gated potassium channel subunit beta-2 (Rattus norvegicus) (P62483 whole entry, looked up): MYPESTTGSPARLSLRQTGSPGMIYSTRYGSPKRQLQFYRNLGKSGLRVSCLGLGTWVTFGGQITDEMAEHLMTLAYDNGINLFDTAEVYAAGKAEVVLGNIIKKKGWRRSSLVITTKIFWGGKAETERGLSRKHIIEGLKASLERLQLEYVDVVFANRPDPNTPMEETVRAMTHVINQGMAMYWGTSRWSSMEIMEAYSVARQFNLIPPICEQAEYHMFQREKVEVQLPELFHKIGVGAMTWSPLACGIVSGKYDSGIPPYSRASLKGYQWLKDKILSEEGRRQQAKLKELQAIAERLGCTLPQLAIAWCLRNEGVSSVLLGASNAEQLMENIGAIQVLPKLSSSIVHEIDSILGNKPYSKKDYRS
Chain of Muscarinic acetylcholine receptor M4 (Homo sapiens) (P08173 whole entry, looked up): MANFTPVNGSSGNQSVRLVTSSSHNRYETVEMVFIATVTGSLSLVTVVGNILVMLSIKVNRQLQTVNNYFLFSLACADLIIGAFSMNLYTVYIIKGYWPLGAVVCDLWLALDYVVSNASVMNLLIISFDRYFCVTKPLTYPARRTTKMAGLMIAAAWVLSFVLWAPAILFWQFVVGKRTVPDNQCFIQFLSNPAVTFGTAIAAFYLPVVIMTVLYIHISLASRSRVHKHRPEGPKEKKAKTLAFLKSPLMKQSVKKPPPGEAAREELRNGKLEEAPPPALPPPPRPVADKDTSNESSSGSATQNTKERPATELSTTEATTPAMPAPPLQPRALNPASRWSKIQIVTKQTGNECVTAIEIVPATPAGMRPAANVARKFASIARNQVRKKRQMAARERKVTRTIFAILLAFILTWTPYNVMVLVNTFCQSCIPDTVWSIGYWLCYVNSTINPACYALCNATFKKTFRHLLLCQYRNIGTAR

As to `COc1cc(C2NCc3ccccc3-n3cccc32)ccc1O` (configuration not stated), the cell count in assay [1] is 660. Further, the inhibition (as a rule, the change of the read-out against control, counted positive when it falls) is -19.1% (inactive) in [1], -128% (inactive) in assay [3], -1.03% (inactive) in assay [7] and -2.21% (inactive) in assay [8]. In assay [2], the inhibition of aggregation is 12.9% (inactive). For the same compound, the nuclei count in assay [2] amounted to 123%; in [3], 110%. Also, the fluorescence slope in assay [4] was -0.487 (inactive); in assay [6], 0.00515 (inactive). Besides, the NADPH fluorescence slope in [5] was -3.3e-05 (inactive).
Regarding `C=CCN1C(=O)C2(C(C(=O)OCC)=C(N)Oc3c2c(=O)oc2ccccc32)c2ccccc21` (configuration not stated), in assay [1], the cell count came out at 679. Moreover, the inhibition in [1] was -7.1% (inactive); in assay [3] it was -41% (inactive); in assay [7], 13.6% (inactive); in assay [8], 21.3% (inactive). The inhibition of aggregation in assay [2] was 10.1% (inactive). Moreover, the values for the nuclei count in assay [2] and in assay [3] were 93.2% and 91.1%, respectively. In addition, the fluorescence slope in assay [4] was -0.467 (inactive). Further, the NADPH fluorescence slope in assay [5] is -0.000107 (inactive). For the same compound, the slope in assay [9] was 0.00519 (inactive). The outcome in assay [10] was inactive.
In [1], `Oc1ccc(C2NCc3ccccc3-n3cccc32)cc1Cl` (configuration not stated) gave a cell count of 668. For the same compound, the inhibition is -13.6% (inactive) in [1], -48.5% (inactive) in [3], 4.87% (inactive) in assay [7] and 23.9% (inactive) in assay [8]. Moreover, the inhibition of aggregation in assay [2] is 35.1% (inactive). Also, the nuclei count was 127% in assay [2] and 110% in [3]. Also, the fluorescence slope in [4] is -0.46 (inactive); in assay [6], 0.00669 (inactive). Moreover, the NADPH fluorescence slope in [5] is -3.3e-05 (inactive).
In the case of `CC(=O)N1CC(=O)Nc2ccc(Cl)cc2C1c1ccc(F)cc1` (configuration not stated), the cell count in assay [1] turned out to be 416. Moreover, the inhibition in [1] is 20.8% (inactive); in assay [3], -45.1% (inactive); in assay [7], -2.3% (inactive); in [8], -0.788% (inactive). Moreover, in assay [2], the inhibition of aggregation was -6.1% (inactive). Besides, the nuclei count in assay [2] stood at 103%; in assay [3], 105%. Also, the fluorescence slope in [4] was -0.569 (inactive); in [6], 0.00574 (inactive). Further, the NADPH fluorescence slope in assay [5] was -1.5e-05 (inactive).
As to `C=CCOC(=O)COc1cc(C)cc2oc(=O)c3c(c12)CCC3`, the cell count in [1] stood at 609. Also, the inhibition is 6% (inactive) in [1], 75.7% (active) in assay [3], -1.05% (inactive) in [7] and 99.1% (active) in assay [8]. Besides, in assay [2], the inhibition of aggregation was 20.1% (inactive). In addition, the nuclei count in assay [2] was determined as 85.8%; in assay [3] it was 49.1%. The fluorescence slope in assay [4] is -0.254 (inactive). In addition, the NADPH fluorescence slope in assay [5] is -4.4e-05 (inactive). For the same compound, the slope in assay [9] was 0.00532 (inactive). In assay [10], the call was inactive.
Compound `COc1ccc(N2CCN(CCCN)CC2)cc1` displayed a cell count in assay [1] of 356. For the same compound, the inhibition in [1] was 2.8% (inactive); in assay [3] it was -21% (inactive); in assay [7] it was 11.2% (inactive); in assay [8] it was 15.4% (inactive). Besides, in assay [2], the inhibition of aggregation was -5.7% (inactive). For the same compound, the results for the nuclei count in assay [2] and in assay [3] were 106% and 113%, respectively. The fluorescence slope in assay [4] is -0.603 (inactive). Also, the NADPH fluorescence slope in assay [5] is -1.3e-05 (inactive). Further, in assay [9], the slope is 0.00595 (inactive).
Regarding `CCC(C)NC(=O)c1c(N)n(CC2CCCO2)c2nc3ccccc3nc12` (configuration not stated), the cell count in assay [1] was 603. The inhibition in assay [1] is -1.4% (inactive); in assay [3], -13.3% (inactive); in assay [7] it was 14.8% (inactive); in assay [8], 17.6% (inactive). The inhibition of aggregation in assay [2] is -0.7% (inactive). For the same compound, the nuclei count in assay [2] turned out to be 80.9%; in [3] it was 128%. For the same compound, the fluorescence slope in assay [4] is -0.058 (active); in assay [6], 0.00598 (inactive). The NADPH fluorescence slope in assay [5] was 1.6e-05 (inactive).
`COc1ccc(CN2CCN(c3ccccc3F)CC2)c(OC)c1` gave a cell count in assay [1] of 420. The inhibition is 7.1% (inactive) in assay [1], -39% (inactive) in assay [3], 4.18% (inactive) in [7] and 24.2% (inactive) in assay [8]. For the same compound, in [2], the inhibition of aggregation is -8.1% (inactive). Further, the nuclei count in assay [2] stood at 109%; in [3] it was 125%. The fluorescence slope in assay [4] is -0.38 (inactive). Also, the NADPH fluorescence slope in assay [5] was 4.4e-05 (inactive). Moreover, the slope in [9] was 0.00736 (inactive).
`O=C(CN1C(=O)CN=C(c2ccccc2)c2ccccc21)NCc1ccco1`: in assay [1], the cell count was 519. For the same compound, the inhibition in assay [1] was -2.9% (inactive); in [3], -66.7% (inactive); in assay [7], -12.7% (inactive); in [8], -12.1% (inactive). Further, the inhibition of aggregation in [2] was -13.4% (inactive). The nuclei count came to 99.4% in assay [2] and 142% in [3]. Further, the fluorescence slope in assay [4] is -0.571 (inactive); in assay [6], 0.00595 (inactive). In assay [5], the NADPH fluorescence slope was -6.4e-05 (inactive).
Regarding `Cc1ccc(O)c(CN2CCN(c3ccccc3)CC2)c1`, the cell count in assay [1] came out at 307. The inhibition in assay [1] was 1% (inactive); in assay [3] it was -91.9% (inactive); in assay [7], 12% (inactive); in assay [8] it was 15.6% (inactive). In addition, in assay [2], the inhibition of aggregation was -4.7% (inactive). Also, the nuclei count came to 95.9% in assay [2] and 120% in assay [3]. Also, the figures for the fluorescence slope in assay [4] and in assay [6] were -0.202 (inactive) and 0.00457 (inactive), respectively. The NADPH fluorescence slope in [5] is -1.8e-05 (inactive).
In assay [1], `CC12CCCCC1=[N+]([O-])CN2O` (configuration not stated) yielded a cell count of 725. In addition, the inhibition in [1] is -10% (inactive); in assay [3], -15.8% (inactive); in [7], -0.121% (inactive); in assay [8], 6.9% (inactive). For the same compound, in assay [2], the inhibition of aggregation was -27.6% (inactive). For the same compound, the nuclei count was 99.9% in assay [2] and 118% in [3]. For the same compound, the figures for the fluorescence slope in assay [4] and in [6] were -0.554 (inactive) and 0.0045 (inactive), respectively. In addition, the NADPH fluorescence slope in [5] was 1.5e-05 (inactive).
On to `CCOC(=O)C1=C(N)OC(C)=C(C(=O)OCCOC)C12C(=O)Nc1ccccc12` (configuration not stated), for which, in [1], the cell count was 336. Moreover, the inhibition in [1] is 4.8% (inactive); in assay [3], -113% (inactive); in [7] it was 19.8% (inactive); in assay [8], 32% (inactive). The inhibition of aggregation in assay [2] is -0.2% (inactive). Also, the results for the nuclei count in assay [2] and in assay [3] were 91.4% and 97%, respectively. Besides, in assay [4], the fluorescence slope was -0.454 (inactive). For the same compound, the NADPH fluorescence slope in [5] is -0.000189 (active). For the same compound, the slope in [9] was 0.00493 (inactive). For the same compound, the call in assay [10] was inactive.
In [1], `Nc1ccnn1C1CCNCC1` registered a cell count of 285. The inhibition in assay [1] was 2.4% (inactive); in [3], -43.8% (inactive); in assay [7], 5.24% (inactive); in assay [8], 17.3% (inactive). Moreover, in [2], the inhibition of aggregation was 6.2% (inactive). Also, the nuclei count in [2] was found to be 99.6%; in assay [3] it was 127%. The fluorescence slope in assay [4] is -0.541 (inactive). In addition, the NADPH fluorescence slope in assay [5] is 2.9e-05 (inactive). Further, the slope in assay [9] was 0.00512 (inactive).
`O=C(Cn1c2c(c(-c3ccccc3Cl)cc1=O)CCC2)N1CCC2(CC1)OCCO2`: the cell count in assay [1] is 861. The inhibition in [1] is -5% (inactive); in assay [3], -175% (inactive); in assay [7], -8.12% (inactive); in assay [8], -12.2% (inactive). The inhibition of aggregation in assay [2] was -9% (inactive). Moreover, the nuclei count in [2] was 107%; in [3], 125%. In addition, the fluorescence slope in assay [4] is -0.605 (inactive); in assay [6], 0.00803 (inactive). In assay [5], the NADPH fluorescence slope is 9.7e-06 (inactive).

The values are drawn from PubChem BioAssay.
